The record followed here is ChEMBL document CHEMBL1122064, “Synthesis and biological evaluation of 17-[131I]iodo-9-telluraheptadecanoic acid, a potential imaging agent” (J Med Chem, 1982).

For series [1], the system named is Rattus norvegicus. Nature of the series: Distribution of radioactivity in kidneys of Fischer 344 female rat after 30 min of intravenous administration. The format is ADME, organism-based, Kidney. Particulars: in vivo, 0.5 h.
The test system of series [2] is Rattus norvegicus. Put plainly: Distribution of radioactivity in kidneys of Fischer 344 female rat after 5 min of intravenous administration. The following applies: in vivo. Format: ADME, organism-based, Kidney. The method in brief: (§1)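 In female Fischer 344 rats, each animal received about 2.5 µCi of the 123mTe-labelled fatty acid (sp act. ~16 mCi/mmol) in 6% bovine serum albumin through a lateral tail vein. Four rats were used per time point. Excised organs were rinsed, blotted, weighed and counted on a Ge(Li) analyzer. Results are mean (range) % injected dose per gram.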

The subject of series [3] is Rattus norvegicus. Nature of the series: Distribution of radioactivity in kidneys of Fischer 344 female rat after 60 min of intravenous administration. Format: ADME, organism-based, Kidney. The following applies: in vivo, 1 h.
The subject of series [4] is Rattus norvegicus. Nature of the series: Distribution of radioactivity in blood of Fischer 344 female rat after 5 min of intravenous administration. The format is ADME, organism-based. Particulars: in vivo. The method in brief:
as §1

Series [5] deals with Rattus norvegicus. Put plainly: Distribution of radioactivity in blood of Fischer 344 female rat after 60 min of intravenous administration. Format: ADME, organism-based. Particulars: in vivo, 1 h.
Series [6] concerns Rattus norvegicus. Nature of the series: Distribution of radioactivity in liver of Fischer 344 female rat after 30 min of intravenous administration. The format is ADME, organism-based. The following applies: in vivo, 0.5 h. The method in brief:
(§2)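 Female Fischer 344 rats, 10-12 weeks, 170-200 g, fed ad libitum. The labelled fatty acid was given in 6% bovine serum albumin via a lateral tail vein under ether anaesthesia. Rats were killed by CO2 anaesthesia and cervical fracture; organs were excised, rinsed, blotted, weighed and counted by Ge(Li) analyzer. Results are mean percent injected dose/g with range.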

The test system of series [7] is Rattus norvegicus. Nature of the series: Distribution of radioactivity in liver of Fischer 344 female rat after 60 min of intravenous administration. The format is ADME, organism-based. The following applies: in vivo, 1 h. The method in brief:
as §2

The subject of series [8] is Rattus norvegicus. Nature of the series: Distribution of radioactivity in lungs of Fischer 344 female rat after 30 min of intravenous administration. The format is ADME, organism-based, Lung. Particulars: in vivo, 0.5 h. The method in brief:
as §2

Series [9] deals with Rattus norvegicus. Put plainly: Distribution of radioactivity in lungs of Fischer 344 female rat after 5 min of intravenous administration. The format is ADME, organism-based, Lung. Particulars: in vivo. The method in brief:
(§3)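 Tracer was the 123mTe-labelled fatty acid, about 2.5 μCi per rat (sp act. ~16 mCi/mmol), given in 6% bovine serum albumin into a lateral tail vein. Female Fischer 344 rats, 10-12 weeks, 170-200 g, four per time point. Excised organs were rinsed, blotted and weighed, then counted by Ge(Li) analyzer, with mean percent injected dose/g and range reported.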

Series [10] deals with Rattus norvegicus. Nature of the series: Distribution of radioactivity in lungs of Fischer 344 female rat after 60 min of intravenous administration. The following applies: in vivo, 1 h. The format is ADME, organism-based, Lung. The method in brief:
as §2

Series [11] has as its system Rattus norvegicus. Put plainly: Distribution of radioactivity in heart of Fischer 344 female rat after 30 min of intravenous administration. Format: ADME, organism-based. Particulars: in vivo, 0.5 h.
The test system of series [12] is Rattus norvegicus. Nature of the series: Distribution of radioactivity in heart of Fischer 344 female rat after 5 min of intravenous administration. Format: ADME, organism-based. The following applies: in vivo. The method in brief:
as §1

For series [13], the system named is Rattus norvegicus. Put plainly: Distribution of radioactivity in heart of Fischer 344 female rat after 60 min of intravenous administration. The following applies: in vivo, 1 h. The format is ADME, organism-based.
Series [14] concerns Rattus norvegicus. Nature of the series: Distribution of radioactivity in blood of Fischer 344 female rat after 30 min of intravenous administration. Format: ADME, organism-based. The following applies: in vivo, 0.5 h.
The subject of series [15] is Rattus norvegicus. Put plainly: Distribution of radioactivity in liver of Fischer 344 female rat after 5 min of intravenous administration. Particulars: in vivo. The format is ADME, organism-based. The method in brief:
as §3

In the case of `O=C(O)CCCCCCCC[123Te]CCCCCCCCI`, the Distribution of radioactivity in [1] was 1.05 dose g-1; in [2], 1.17 dose g-1; in series [3], 0.99 dose g-1; in series [4] it was 0.13 dose g-1; in series [5], 0.25 dose g-1; in series [6] it was 2.11 dose g-1. Further, the Distribution of radioactivity is 1.65 dose g-1 in [7]; 0.62 dose g-1 in series [8]; 0.67 dose g-1 in series [9]; 0.56 dose g-1 in series [10]; 2.24 dose g-1 in [11]; 1.38 dose g-1 in series [12]. In addition, the Distribution of radioactivity worked out at 1.58 dose g-1 in series [13], 0.36 dose g-1 in series [14] and 3.33 dose g-1 in [15].
